Assay outcomes deposited in PubChem by several laboratories.
A selection: hits, their analogues and other compounds. The true share with any hit is near 6.4%.
Rev-RRE block – inhibitors of HIV-1 Rev-RRE RNA interaction | inhibition, % at 8 µM | P05866 | hit rate 0.79% among 97,000 | Rev peptide-RRE RNA binding, FRET | AID 704;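 active = inhibition above the screen-wide mean plus 3 SD, cut at about 35% in these data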
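Test system – labelled RRE RNA duplex and labelled Rev peptide · Reagent – labelled Rev peptide · Doses – one concentration, 8 µM nominal · Incubation – 5 + 15 min at 25 °C · Signal – FRET fluorescence readout · Read-out basis – % inhibition of FRET ratio versus controls · Control set – DMSO wells as 0% and neomycin B wells as 100% inhibition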
Plk1 PBD FP – Plk1 (human) PBD binding inhibition; P53350; Plk1 PBD phosphopeptide binding, fluorescence polarization; inhibition, %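 (tested at about 20 µM)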; hit rate 0.13% among 97,000; AID 693; in the data active = inhibition above about 34%, passing the limit was not always enough
PostGolgi ctrl – inhibits growth of the yeast control strain; efflux-deficient yeast background strain, growth absorbance A615, 16 h; hit rate 5% among 98,000; inhibition, % at 10 µM
PostGolgi yeast – growth inhibition of a yeast mutant, post-Golgi transport screen; post-Golgi transport phenotypic cell assay; inhibition, % at 10 µM; hit rate 0.9% among 98,000; AID 739;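 note: yeast cells grown in 1536-well plates; yeast grown about 18 h at 30C before absorbance read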
EphB4 antag – blocks human EphB4 binding to ephrin-B2 | hit rate 0.15% among 97,000 | P54760 | inhibition, % at 7 µM | EphB4 LBD / TNYL-RAW-Alexa532 peptide, fluorescence polarization | AID 720;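 active = inhibition above the screen-wide mean inhibition plus 3 SD, cut at about 15% in these data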
Target sequence (P54760 whole entry, looked up, the tested form may be a part): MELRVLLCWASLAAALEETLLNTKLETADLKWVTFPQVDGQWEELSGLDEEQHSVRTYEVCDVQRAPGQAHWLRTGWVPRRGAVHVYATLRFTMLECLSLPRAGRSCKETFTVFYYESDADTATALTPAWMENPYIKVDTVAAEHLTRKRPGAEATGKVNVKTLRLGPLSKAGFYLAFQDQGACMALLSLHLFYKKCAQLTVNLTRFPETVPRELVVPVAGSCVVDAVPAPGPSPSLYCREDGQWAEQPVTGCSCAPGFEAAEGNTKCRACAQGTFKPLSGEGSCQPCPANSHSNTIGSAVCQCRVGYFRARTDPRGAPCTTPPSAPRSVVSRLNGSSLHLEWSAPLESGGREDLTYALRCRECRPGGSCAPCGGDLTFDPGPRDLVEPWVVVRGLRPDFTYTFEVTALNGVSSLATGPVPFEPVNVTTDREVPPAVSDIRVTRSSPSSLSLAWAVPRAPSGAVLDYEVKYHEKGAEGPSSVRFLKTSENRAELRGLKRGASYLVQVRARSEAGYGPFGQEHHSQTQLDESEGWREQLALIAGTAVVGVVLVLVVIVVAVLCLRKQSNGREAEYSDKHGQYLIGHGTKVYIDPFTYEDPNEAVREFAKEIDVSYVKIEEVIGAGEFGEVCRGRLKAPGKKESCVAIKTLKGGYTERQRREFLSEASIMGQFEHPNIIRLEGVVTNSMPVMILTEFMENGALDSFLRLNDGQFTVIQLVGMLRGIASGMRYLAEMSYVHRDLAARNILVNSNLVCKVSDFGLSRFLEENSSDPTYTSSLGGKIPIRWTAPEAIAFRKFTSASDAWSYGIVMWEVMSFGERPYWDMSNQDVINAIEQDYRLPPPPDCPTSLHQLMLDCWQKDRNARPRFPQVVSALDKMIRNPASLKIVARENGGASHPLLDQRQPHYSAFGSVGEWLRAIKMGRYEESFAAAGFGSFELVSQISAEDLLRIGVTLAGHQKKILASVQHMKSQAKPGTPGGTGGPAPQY
PLK1 kinase inh – blocks human PLK1 kinase activity. P53350. inhibition, % at 10 µM. hit rate 0.53% among 97,000. recombinant PLK1 kinase, TR-FRET peptide phosphorylation;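 active = inhibition of 50% or more in the single-concentration screen; inactive = inhibition below 50%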
Of the large screens only hits and unclear results are named; the others gave an inactive call; [ ] = another dose, or the depositor's remark. Cut-off read from the data, not from the text of the source, unless noted: active = inhibition above about 30%; inactive = the rest.

O=C(Nc1ccc(OCC(F)(F)C(F)F)c(C(F)(F)F)c1)c1ccccc1	none (no result: PostGolgi ctrl, PostGolgi yeast)
CCn1c(SCC(=O)Nc2cccc(C(C)=O)c2)nnc1C(C)C	none
CC1(c2ccc(Cl)cc2)NC(=O)N(CC(=O)NC(=O)NCc2ccco2)C1=O (centres undefined)	none
O=c1cc(N2CCCCC2)c(-c2ccccc2)nn1Cc1ccc(Cl)cc1Cl	none
COc1nc(/C(N)=N/O)nc(N2CCCCC2)n1	none
O=C(NCc1cccs1)C1CCCN(c2nc3ccccc3o2)C1 (centres undefined)	PostGolgi ctrl 42
COc1ccc(-c2nc(-c3ccccc3)c(-c3cc([N+](=O)[O-])ccc3C)[nH]2)cc1O	PostGolgi ctrl 31.4
Cc1sc2nc(NCCO)[nH]c(=O)c2c1C	PLK1 kinase inh 64
C=CCSc1nc2ccccc2n1Cc1nnc(-c2cccs2)o1	none
Cc1cccc(-c2nnc(NC(=O)c3ccc(Cl)cc3)o2)c1	PostGolgi ctrl 81.0, PostGolgi yeast 94.4 (no result: Rev-RRE block, Plk1 PBD FP, EphB4 antag, PLK1 kinase inh)
COc1ccccc1NC(=O)CSc1nc(O)cc(=O)n1-c1ccccc1OC	PostGolgi ctrl 35
CCOC(=O)c1nnn(CC(=O)N2N=C(c3ccc(Cl)cc3)CC2c2ccccc2)c1C(=O)OCC (centres undefined)	none (no result: PostGolgi ctrl, PostGolgi yeast)
CC(=O)CC(=O)Nc1cccc2c1CCCC2	none
CCOc1ccc(NC(=O)CSCc2cnn(-c3ccccc3)c2-n2cccc2)cc1	none
Cc1ccc(S(=O)(=O)NCCSCc2ccccc2)cc1	none
CC(C)=CC(=O)Nc1ccc(Br)cc1	none
C=CCc1c(C)nc(C)nc1N/N=C/c1ccc([N+](=O)[O-])cc1	none
CCCCn1c(SCC(N)=O)nc2ccc(N3CCOCC3)cc2c1=O	PostGolgi ctrl 35
O=C(c1ccc(C#CC2(O)CCCCC2)cc1)N1CCN(Cc2ccccc2)CC1	PostGolgi ctrl 30
COCCCNc1ccnc2c(Cl)cccc12	PostGolgi yeast 30.8 (no result: Rev-RRE block, Plk1 PBD FP, EphB4 antag, PLK1 kinase inh)
Cc1ccc(NCc2nnc(SCC(=O)Nc3cccc(O)c3)n2CC2CCCO2)c(C)c1 (centres undefined)	none (no result: Rev-RRE block, Plk1 PBD FP, EphB4 antag, PLK1 kinase inh)
CN(Cc1nc(-c2cccnc2)no1)S(=O)(=O)c1ccc(Br)cc1	none
COc1ccc(NC(=S)Nc2cc(-c3ccccc3)[nH]n2)cc1Cl	PostGolgi ctrl 30.5
COC(=O)c1ccccc1NC(=O)CN(C)S(=O)(=O)c1cc(C)ccc1OC	none
Nn1c(Nc2ccccc2)nc2sc3c(c2c1=O)CCC3	PostGolgi ctrl 31
CC(C)(C)NC(=O)C1CCCN(S(=O)(=O)c2cccc3cccnc23)C1 (centres undefined)	PLK1 kinase inh 61.7
COc1ccc(NS(=O)(=O)c2cccc3cccnc23)cc1	none (no result: PostGolgi ctrl, PostGolgi yeast)
CS(=O)(=O)Nc1ccc(N2CCCCC2)c(Cl)c1	none
COc1ccc(NC(=O)CSc2nc(N)c(C#N)cc2C#N)cc1	PLK1 kinase inh 61.8
O=C(Nc1cc(C(F)(F)F)ccc1-n1cncn1)c1ccc(-c2ccccc2)cc1	PostGolgi yeast 76.3
CC1CC(C)CN(C(=O)c2ccccc2Nc2ccc(SC(F)F)cc2)C1 (centres undefined)	none
CC(NC(=O)Cc1ccccc1)c1nc2ccccc2[nH]1 (centres undefined)	PostGolgi ctrl 32.6 (no result: Rev-RRE block, Plk1 PBD FP, EphB4 antag, PLK1 kinase inh)
CCOC(=O)c1ccc(NC(=O)CC2NCCNC2=O)cc1 (centres undefined)	none
COc1ccc(/C=N/n2c(SC)nnc2-c2ccccc2)cc1C	PostGolgi ctrl 43
Cc1nnc(NC(=O)C2CCCN(S(=O)(=O)c3ccccc3C(F)(F)F)C2)s1 (centres undefined)	PostGolgi ctrl 41.9
N#Cc1nc(Cc2ccccc2)oc1NCc1cccnc1	none (no result: PostGolgi ctrl, PostGolgi yeast)
Cc1ccc(NC(=O)C2CC(=O)N(c3ccc4c5c(cccc35)CC4)C2)cc1 (centres undefined)	PostGolgi ctrl 31
CCN(C(=O)Cc1c(C(=O)O)[nH]c2ccccc12)c1cc(OC)ccc1OC	none
Cc1noc(C)c1Cn1nc(C(=O)O)c2ccccc2c1=O	PLK1 kinase inh 51.4
CCOc1ccc(NC(=S)Nc2cc(-c3ccccc3)[nH]n2)cc1	none
CC(=O)N1CCN(S(=O)(=O)c2ccc(S(=O)(=O)NCC(C)C)cc2)CC1	none
CCc1cc(=O)oc2cc(OC(C)C(=O)O)c(Cl)cc12 (centres undefined)	none (no result: Rev-RRE block, Plk1 PBD FP, EphB4 antag, PLK1 kinase inh)
